High-throughput results as filed in PubChem BioAssay.
A selection: hits, their analogues and other compounds. The true share with any hit is near 4.6%.
FAS-TE inh: inhibitors of human fatty acid synthase thioesterase domain; P49327; recombinant FAS-TE, OMFH fluorogenic substrate, fluorescence endpoint; inhibition, % at 15 µM; 360,000 compounds, 0.67% hits; AID 602261;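 active = compounds whose normalised, plate-corrected inhibition of enzyme fluorescence in the single-dose primary screen is 50% or more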
HDAC3 inh: blocks human histone deacetylase 3; O15379; recombinant HDAC3, fluorogenic peptide/trypsin coupled, fluorescence; inhibition, % at 8.3 µM; 320,000 compounds, 0.15% hits; in the data active = inhibition above about 26%, passing the limit was not always enough; inconclusive = no clear call, values can overlap the other calls
PfM18AAP inh: blocks P. falciparum M18 aspartyl aminopeptidase; recombinant PfM18AAP, H-Glu-NHMec fluorogenic cleavage; inhibition, % at 7.35 µM; 290,000 compounds, 1.2% hits; AID 1822;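 active = inhibition above the campaign mean inhibition over all tested compounds plus 3 SD, cut at about 28% in these data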
ALR inh: inhibitors of human sulfhydryl oxidase ALR; inhibition, % (no concentration beside the values); AID 485317; 290,000 compounds, 3.8% hits; P55789; purified ALR, DTT oxidation, H2O2 HRP-luminol luminescence;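 active = mean replicate inhibition above about 79%, with every replicate also reaching it, limit read from the data; inconclusive = only one of the two criteria met; inactive = mean below limit and not every replicate reaching it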
Target sequence (P55789 whole entry, looked up): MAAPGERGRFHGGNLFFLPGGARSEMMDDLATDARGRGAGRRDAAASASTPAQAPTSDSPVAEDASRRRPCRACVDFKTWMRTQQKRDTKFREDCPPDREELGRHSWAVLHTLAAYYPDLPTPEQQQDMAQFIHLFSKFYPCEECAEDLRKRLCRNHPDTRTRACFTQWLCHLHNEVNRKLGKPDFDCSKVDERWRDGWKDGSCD
UCH37 inh: blocks the human deubiquitinase UCH37; inhibition, % (test concentration not listed); Q9Y5K5; purified proteasome/UCH37, Ub-AMC cleavage fluorescence; 330,000 compounds, 0.33% hits;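 active = mean inhibition over replicate wells above about 20%, limit read from the data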
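Material: human UCH37 enzyme supplied as purified proteasome complex. Measure: % inhibition of Ub-AMC cleavage fluorescence. Medium: pH 7.4 Tris-HCl (50 mM) with ovalbumin, ATP-MgCl2, DTT. Times: 30 min preincubation with enzyme, 25 min cleavage at room temperature. Detection: AMC fluorescence intensity at 355/460 nm.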
Rtt109 Vps75: blocks Candida albicans Rtt109/Vps75 acetyltransferase activity | Q5AAJ8 | purified Rtt109/Vps75, ThioGlo CoA-SH fluorescence, 4 h | inhibition, % at 34.9 µM | 330,000 compounds, 0.16% hits;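 active = inhibition of at least 50% in every replicate; inconclusive = best replicate reaches 50% inhibition but some replicates fall short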
Target sequence (Q5AAJ8 whole entry, looked up): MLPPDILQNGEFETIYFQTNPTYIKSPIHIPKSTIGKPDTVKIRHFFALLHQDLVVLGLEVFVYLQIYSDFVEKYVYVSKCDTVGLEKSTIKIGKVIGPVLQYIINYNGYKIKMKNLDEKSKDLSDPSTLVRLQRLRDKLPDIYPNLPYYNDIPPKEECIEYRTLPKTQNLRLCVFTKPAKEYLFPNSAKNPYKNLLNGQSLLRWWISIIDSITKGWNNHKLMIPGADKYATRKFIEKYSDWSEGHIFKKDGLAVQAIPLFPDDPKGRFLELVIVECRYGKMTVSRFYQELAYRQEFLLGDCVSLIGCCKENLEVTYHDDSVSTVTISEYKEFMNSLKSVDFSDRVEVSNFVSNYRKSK
A number is an active result; 0 = inactive; ? = inconclusive; - = no result given.

SMILES	FAS-TE inh	HDAC3 inh	PfM18AAP inh	ALR inh	UCH37 inh	Rtt109 Vps75
O=C(NN=Cc1ccncc1)c1cc([N+](=O)[O-])cc([N+](=O)[O-])c1	-	-	-	-	0	-
COc1ccc(C2CC(=O)N3C(=C2C#N)SCC3(O)c2ccccc2)cc1 (centres undefined)	0	0	0	0	0	0
S=c1[nH]nc(-c2ccccn2)n1/N=C/c1ccc(Br)s1	0	0	0	96	-	0
C=CCN1CCc2cc(O)c(O)cc2C(c2ccccc2)C1 (centres undefined)	0	0	-	97.9	0	0
NC(=O)c1ccsc1NC(=O)COC(=O)c1cccnc1Cl	0	0	-	94	0	0
COc1cc(-c2nc3ccc4ccccc4c3c3c2CCC3)ccc1O	0	0	0	96.2	0	0
O=C(CSc1nc(O)cc(=O)n1-c1ccccc1)Nc1ccc2c3c(cccc13)CC2	0	0	0	98.9	0	0
COc1cc(CNc2ccc(N3CCOCC3)cc2)cc(Br)c1OC	0	0	0	98	-	0
O=C1CCCCN1CCC(=O)N1CCCC(N2CCN(c3ccccc3)CC2)C1 (centres undefined)	0	0	0	92.9	0	0
COc1ccc(-n2cc(-c3ccc(Br)cc3)[nH]c2=S)cc1	0	0	0	0	0	0
CC(C)(C)c1cc[n+](-c2[nH]c(=O)sc2/C=N/N=C(\[O-])c2cccnc2)cc1	0	0	0	0	-	0
Cc1ccccc1OCC(=O)NN=C1SCC(=O)N1Cc1ccccc1	-	-	-	-	0	-
O=[N+]([O-])c1ccccc1N/N=C/c1cccc(O)c1O	0	-	30	-	-	0
COc1cc(C=NNC(=O)c2nonc2N)c(OC)cc1Br	-	-	-	-	0	-
CN(c1ncc(C(F)(F)F)cc1Cl)N1C(=O)c2cccc([N+](=O)[O-])c2C1=O	0	0	0	0	0	0
Cc1ccc(C=NNC(=O)c2n[nH]c3c2CCCC3)cc1	-	-	-	-	0	-
COc1ccc(OC)c(S(=O)(=O)Nc2ccccc2C)c1	0	0	0	0	0	0
Cc1cc(C)n(N=Cc2cccc([N+](=O)[O-])c2)c(=O)c1	-	-	-	-	0	-
COC(=O)NN=Cc1cn(Cc2ccc(F)cc2)c2ccccc12	-	-	-	-	0	-
COc1ccc2c(c1)c(C(=O)CN1CCC3(CC1)OCCO3)c(C)n2C	0	0	0	0	27	0
CCCS(=O)(=O)N1CCCC(C(=O)NCCCN(CC)c2cccc(C)c2)C1 (centres undefined)	0	0	0	99	0	0
O=C(CN1CCN(c2ccc(F)cc2)CC1)OCc1ccccc1	0	0	0	92	0	0
O=C1CCC/C(=N/NC(=O)c2sc3ccccc3c2Cl)C1	0	0	0	98	-	0
CC(=O)Nc1ccc(Nc2cc(C)c3ccccc3n2)cc1	0	0	0	-	0	0
Nn1c(SCC(=O)Nc2nc3ccccc3s2)nncc1=O	0	0	0	98.4	-	0
SMILES	FAS-TE inh	HDAC3 inh	PfM18AAP inh	ALR inh	UCH37 inh	Rtt109 Vps75
COc1cc(OC)c(-n2cc(-c3ccc(OC)c(OC)c3)[nH]c2=S)cc1Cl	0	0	32	0	0	0
O=C(NCCCO)c1ccc(CSc2nc3ccccc3c(=O)[nH]2)cc1	0	-	0	99.7	0	0
O=Cc1c(Sc2ccccc2)nc2ccccn2c1=O	0	0	0	98	0	0
C(=N\n1cnnc1)/c1ccc(N2CCOCC2)cc1	0	0	0	0	-	0
CCCn1c(=S)[nH]c2cc(C(=O)N3CCN(C)CC3)ccc2c1=O	0	-	-	-	-	-
Cc1[nH]n(-c2ccccc2)c(=O)c1C=NNC(=O)c1ccc(O)cc1O	-	-	-	-	0	-
CS(=O)(=O)NCCSCc1ccco1	0	0	0	0	0	53
COc1ccc(-c2nc(CS(=O)CC(=O)N3CCOCC3)c(C)o2)cc1OC (centres undefined)	0	0	0	100	0	0
CC(/C=C1\SC(=S)N(NC(=O)c2cccc(O)c2)C1=O)=C\c1ccccc1	0	0	0	0	0	0
CC1CN(S(=O)(=O)c2cccc(-c3cn4ccccc4n3)c2)CC(C)O1 (centres undefined)	0	0	0	0	0	0
Cc1n[nH]c(=S)n1/N=C/c1ccccc1	0	0	0	97	-	0
CC(/C=C/c1ccco1)=NNC(=O)Cc1cccs1	-	-	-	-	0	-
O=[N+]([O-])c1cc(C=NOCc2c(Cl)cccc2Cl)ccc1N1CCOCC1	-	-	-	-	0	-
COCCN(C(=O)COC(=O)CSc1ccccc1)c1c(N)n(Cc2ccccc2)c(=O)[nH]c1=O	0	0	-	-	0	0
CC(C)CN(CC(C)C)c1ccc(C=Nn2cnnc2)cc1[N+](=O)[O-]	-	-	-	-	0	-
COc1ccc2cc(C3CC(c4ccco4)=NN3S(C)(=O)=O)c(Cl)nc2c1 (centres undefined)	0	-	0	0	0	0
Cc1ccc(S(=O)(=O)c2cc(Nc3ccccc3)ccc2O)cc1	0	0	-	99.5	0	0
CCC1CCC(N2CCN(c3cccc(OC)c3)CC2)CC1 (centres undefined)	0	0	0	0	0	0
O=C1N/C(=N\N=Cc2ccco2)SC1Cc1ccccc1[N+](=O)[O-] (centres undefined)	-	-	-	-	0	-
S=c1[nH]ncn1/N=C/c1ccccc1	0	0	0	98	-	0
Cc1ccc(C(=O)OCC(=O)Nc2ccc(N3CCOCC3)cc2)cc1	0	-	-	-	0	0
CC1(C)C2CC=C(C=NNC(=O)C(N)=O)C1C2 (centres undefined)	-	-	-	-	0	-
C=CCSc1nnc(-c2sc(-c3ccccc3)nc2C)n1C	0	0	0	0	0	0
S=c1[nH]nc(-c2ccc3ccccc3n2)n1-c1ccc2c(c1)OCCO2	0	?	0	90	0	0
C=C(C)COc1ccc(-c2nc(N)ncc2Oc2ccccc2OC)c(O)c1	0	30	0	0	0	0
SMILES	FAS-TE inh	HDAC3 inh	PfM18AAP inh	ALR inh	UCH37 inh	Rtt109 Vps75
O=C(NCCCN1CCCC1)c1ccc2c(c1)N(Cc1ccccc1)CCS2	0	0	0	99	0	0
CC(=NNC(=O)c1cc(C(C)C)[nH]n1)c1ccco1	-	-	-	-	0	-
Cc1ccc(N2C(=O)CS(=O)C(c3ccccc3)C2=O)cc1C (centres undefined)	0	0	0	98.1	0	?
CC(C)(C)c1ccc(-c2n[nH]c(=S)n2N=Cc2ccncc2)cc1	-	-	-	-	0	-
O=C(NN=Cc1ccc(Br)o1)c1cccnc1	-	-	-	-	0	-
CCOc1cc(/C=C2/SC(=S)NC2=O)ccc1OC(=O)c1ccco1	0	0	0	98	0	0
O=C(CCC(=O)Nc1ccc(F)cc1)N/N=C/c1ccc(O)cc1	0	0	0	99	-	0
COc1cc(C=NNC(=O)c2ccc(-c3ccccc3)cc2)ccc1OCC(N)=O	-	-	-	-	0	-
O=C(O)c1cc(N/N=C2/CC(c3ccccc3)Oc3ccccc32)ccc1Cl (centres undefined)	0	0	0	98	-	0
Nn1c(SCC(=O)Nc2nccs2)nnc1C1CC1	0	0	0	99	0	0
